The source made the active and inactive calls. The rule behind the calls is not given here.
Experiments:
[1] = Stability in human plasma assessed as half life; format: ADME, cell-free
Coagulation factor X = Coagulation factor X (Homo sapiens, UniProt P00742); test: Inhibition of recombinant C-terminal 10His-tagged human coagulation factor 10a (Leu24 to Lys488 residues) expressed in baculovirus infected Sf9 insect cells using Bz-Ile-Glu-Gly-Arg-pNA as substrate preincubated for 30 mins followed by substrate addition by chromogenic assay
[2] = Stability in mouse plasma assessed as half life; format: ADME, cell-free
[3] = target: T1, Hepatocyte growth factor activator serine protease (Homo sapiens, UniProt Q04756); test: Inhibition of recombinant human HGFA serine protease domain using Boc-QLR-AMC as substrate preincubated for 30 mins followed by substrate addition by fluorescence based assay
T1 sequence (Q04756 whole entry): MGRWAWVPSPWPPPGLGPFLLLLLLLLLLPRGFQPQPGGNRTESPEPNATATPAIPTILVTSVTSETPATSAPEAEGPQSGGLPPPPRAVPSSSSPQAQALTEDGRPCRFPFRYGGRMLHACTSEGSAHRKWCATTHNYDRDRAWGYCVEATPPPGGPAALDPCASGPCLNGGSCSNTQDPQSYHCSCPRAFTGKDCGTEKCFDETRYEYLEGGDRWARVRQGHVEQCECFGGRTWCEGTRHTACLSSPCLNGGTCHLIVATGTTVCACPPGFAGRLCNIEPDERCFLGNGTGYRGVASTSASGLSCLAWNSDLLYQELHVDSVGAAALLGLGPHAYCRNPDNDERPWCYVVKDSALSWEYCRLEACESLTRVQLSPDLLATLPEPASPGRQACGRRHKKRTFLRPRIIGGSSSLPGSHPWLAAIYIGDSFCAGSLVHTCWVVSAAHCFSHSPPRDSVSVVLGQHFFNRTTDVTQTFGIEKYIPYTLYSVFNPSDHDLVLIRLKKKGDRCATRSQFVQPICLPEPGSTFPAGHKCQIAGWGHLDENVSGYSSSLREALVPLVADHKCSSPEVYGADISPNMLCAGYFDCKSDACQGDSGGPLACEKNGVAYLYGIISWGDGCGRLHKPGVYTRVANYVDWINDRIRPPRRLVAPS
How it was run: (§1)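 Inhibitor in 11-point serial dilution (0-20 µM final, 2% DMSO) pre-incubated 30 min at room temperature with enzyme in TNC buffer (25 mM Tris, 150 mM NaCl, 5 mM CaCl2, 0.01% Triton X-100, pH 8). […] Hepsin activated beforehand 24 h at 37°C. Fluorescence ex 380/em 460 nm kinetic; four-parameter fit of velocities; mean of three experiments.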

[4] = target: T2, Suppressor of tumorigenicity 14 protein (Homo sapiens, UniProt Q9Y5Y6); test: Inhibition of recombinant human N-terminal met-His6-tagged matriptase catalytic domain (Gly596 to Val855 residues) expressed in Escherichia coli using Boc-QAR-AMC as substrate preincubated for 30 mins followed by substrate addition by fluorescence based assay; how it was run: as §1
T2 sequence (Q9Y5Y6 whole entry): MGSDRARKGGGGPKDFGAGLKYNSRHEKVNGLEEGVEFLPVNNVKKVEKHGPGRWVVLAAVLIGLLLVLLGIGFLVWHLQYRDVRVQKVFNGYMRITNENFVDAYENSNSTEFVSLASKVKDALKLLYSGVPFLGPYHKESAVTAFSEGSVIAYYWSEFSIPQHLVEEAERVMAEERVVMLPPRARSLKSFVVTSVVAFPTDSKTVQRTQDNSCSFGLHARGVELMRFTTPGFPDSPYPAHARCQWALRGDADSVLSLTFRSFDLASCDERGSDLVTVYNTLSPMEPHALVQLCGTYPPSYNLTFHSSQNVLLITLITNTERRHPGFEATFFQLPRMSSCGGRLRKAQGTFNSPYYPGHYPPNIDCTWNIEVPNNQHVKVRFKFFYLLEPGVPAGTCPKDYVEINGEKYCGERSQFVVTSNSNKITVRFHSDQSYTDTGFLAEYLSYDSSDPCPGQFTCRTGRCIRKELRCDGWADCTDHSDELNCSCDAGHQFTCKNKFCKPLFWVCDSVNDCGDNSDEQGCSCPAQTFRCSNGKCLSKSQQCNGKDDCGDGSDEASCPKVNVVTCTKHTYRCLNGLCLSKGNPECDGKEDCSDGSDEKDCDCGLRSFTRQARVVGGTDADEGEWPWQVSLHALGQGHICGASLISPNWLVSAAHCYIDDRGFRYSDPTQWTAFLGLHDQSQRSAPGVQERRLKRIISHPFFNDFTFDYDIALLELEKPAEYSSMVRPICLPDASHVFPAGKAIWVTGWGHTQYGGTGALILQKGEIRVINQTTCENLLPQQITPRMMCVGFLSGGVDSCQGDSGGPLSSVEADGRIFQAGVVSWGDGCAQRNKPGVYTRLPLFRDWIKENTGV

Serine protease hepsin = Serine protease hepsin (Homo sapiens, UniProt P05981); test: Inhibition of recombinant human C-terminal 10-His tagged hepsin (Arg45 to Leu417) expressed in mouse myeloma cells using Boc-QAR-AMC as substrate preincubated for 30 mins followed by substrate addition by fluorescence based assay; format: single protein; how it was run: as §1
NCI-H596 [5] = test: Inhibition of pro-HGF stimulated cell growth in human H596 cells at […] by ELISA; format: functional, cell-based; details: dose 33.3 µM
[6] = Plasma protein binding in mouse assessed as unbound fraction; format: ADME, cell-free
Prothrombin = Prothrombin (Homo sapiens, UniProt P00734); test: Inhibition of recombinant thrombin (unknown origin) using D-Phe-Pip-Arg-pNA as substrate preincubated for 30 mins followed by substrate addition by chromogenic assay
HCC827 = test: Cytotoxicity against human HCC827 cells assessed as reduction in cell viability at 20 nM after 72 hrs in presence of pro-HGF by crystal violet staining based assay; format: functional
How it was run: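 HCC827 cells treated with gefitinib (20 nM) with or without pro-HGF (100 ng/ml) and with compound (0.1-1 µM). Viability by crystal violet staining after 72 h. Means±S.E.M., n=3-5; one-way ANOVA with Dunnett's test versus gefitinib plus pro-HGF.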

[7] = Half life in mouse plasma at 20 mg/kg, ip; format: ADME, organism-based; details: for t1/2: in vivo, 20 mg/kg
NCI-H596 [8] = test: Inhibition of pro-HGF stimulated cell growth in human H596 cells at 500 nM by ELISA; format: functional, cell-based
EBC-1 = test: Cytotoxicity against human EBC-1 cells assessed as reduction in cell viability preincubated with pro-HGF for 24 hrs followed by compound addition and measured after 48 hrs by CellTiter-Glo assay; format: functional, cell-based
NCI-H596 [9] = test: Antitumor activity against human NCI-H596 cells xenografted in hHGF knock in NSG mouse assessed as tumor growth inhibition at 40 mg/kg, po administered daily for 14 to 16 days; format: functional, organism-based; details: time 14-16 day
How it was run: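 Female hHGF-KI NSG mice given 2 million H596 cells, or males given 0.5 million. Dosing started at tumor volume ~40 or ~350 mm3. Daily oral dosing at 40 mg/kg for 16 or 14 days. Tumor growth compared with control-treated mice by ANOVA with Dunnett's test, n=3-6 per group.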

NCI-H596 [10] = test: Antitumor activity against human NCI-H596 cells xenografted in hHGF knock in NSG mouse assessed as tumor growth inhibition at 40 mg/kg, po administered daily for 25 days; format: functional, organism-based; details: time 25.0 day
How it was run: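 Prevention design in female hHGF-KI NSG mice injected with ten million H596 cells. Oral dosing at 40 mg/kg daily began immediately after injection and ran for 25 days. Tumor growth tracked, n=3-5 per group, Dunnett's test versus control.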

Row | t1/2 [1] | t1/2 [2] | Compound | further results
1 | 216.1 min | 261.2 min | CC(=O)N[C@H]1CC(=O)NCCCC[C@@H](C(=O)N[C@@H](CCCNC(=N)N)C(=O)c2nc3ccccc3s2)NC(=O)[C@H](C)NC1=O | IC50 (Coagulation factor X): > 20 µM
2 |  |  | N=C(N)Nc1ccc(C(=O)Oc2ccc3cc(C(=N)N)ccc3c2)cc1 | inhibition (NCI-H596 [5]): Active
3 | 151 min | 156 min | CC(=O)N[C@H]1CCCCNC(=O)CC[C@@H](C(=O)N[C@@H](CCCNC(=N)N)C(=O)c2nc3ccccc3s2)NC(=O)[C@H](CCCNC(=N)N)NC1=O | fraction unbound [6]: 0.259; IC50 (Coagulation factor X): 0.155 µM; IC50 (Prothrombin): > 20 µM
4 | > 289.1 min | > 289.1 min | CC(=O)N[C@H]1CC(=O)NCCCC[C@@H](C(=O)N[C@@H](CCCNC(=N)N)C(=O)c2nccs2)NC(=O)[C@H](CC(C)C)NC1=O | IC50 [3]: > 20 µM
5 | > 289.1 min | > 289.1 min | CC(=O)N[C@H]1CC(=O)NCCCC[C@@H](C(=O)N[C@@H](CCCNC(=N)N)C(=O)c2nc3ccccc3s2)NC(=O)CNC1=O | 
6 | > 289.1 min | > 289.1 min | CC(=O)N[C@H]1CC(=O)NCCCC[C@@H](C(=O)N[C@@H](CCCNC(=N)N)C(=O)c2nc3ccccc3s2)NC(=O)[C@H](C(C)C)NC1=O | 
7 |  |  | COc1cc2ncnc(Nc3ccc(F)c(Cl)c3)c2cc1OCCCN1CCOCC1 | Activity (HCC827): inactive
8 | > 289.1 min | 276.8 min | CC(=O)N[C@H]1CC(=O)NCCCC[C@@H](C(=O)N[C@@H](CCCNC(=N)N)C(=O)c2nc3ccccc3s2)NC(=O)[C@H](Cc2ccc(O)cc2)NC1=O | IC50 [3]: > 20 µM
9 |  |  | Cn1cc(-c2ccc3nnc(C(F)(F)c4ccc5ncccc5c4)n3n2)cn1 | inhibition (NCI-H596 [8]): Active; Activity (EBC-1): inactive; Activity (NCI-H596 [9]): Active; Activity (NCI-H596 [10]): Active
10 | > 289.1 min | > 289.1 min | CC(=O)N[C@H]1CC(=O)NCCCC[C@@H](C(=O)N[C@@H](CCCNC(=N)N)C(=O)c2nc3ccccc3s2)NC(=O)[C@H](CC(N)=O)NC1=O | 
11 | > 289 min | 274 min | CC(=O)N[C@H]1CCCCNC(=O)CC[C@@H](C(=O)N[C@@H](CCCNC(=N)N)C(=O)c2nc3ccccc3s2)NC(=O)[C@H](CC(C)C)NC1=O | t1/2 [7]: 0.71 h; fraction unbound [6]: 0.184; IC50 (Prothrombin): > 20 µM

Row | Compound | t1/2 [1] | t1/2 [2] | further results
12 | CSCC[C@@H]1NC(=O)[C@@H](NC(C)=O)CC(=O)NCCCC[C@@H](C(=O)N[C@@H](CCCNC(=N)N)C(=O)c2nc3ccccc3s2)NC1=O | > 289.1 min | > 289.1 min | 
13 | CC(=O)N[C@H]1CC(=O)NCCCC[C@@H](C(=O)N[C@@H](CCCNC(=N)N)C(=O)c2nc3ccccc3s2)NC(=O)[C@H]([C@@H](C)O)NC1=O | 248.5 min | 192.6 min | IC50 (Coagulation factor X): 13.3 µM; IC50 [3]: 11.8 µM; IC50 [4]: 3.7 nM; IC50 (Serine protease hepsin): 5.8 nM
14 | CC(=O)N[C@H]1CC(=O)N(C)CCCC[C@@H](C(=O)N[C@@H](CCCNC(=N)N)C(=O)c2nc3ccccc3s2)NC(=O)[C@H](CC(C)C)NC1=O | > 289 min | > 289 min | half-life ([7]; plasma): 33.2 min; IC50 [3]: 12 µM
15 | CC(=O)N[C@H]1CC(=O)NCCCC[C@@H](C(=O)N[C@@H](CCCNC(=N)N)C(=O)c2nc3ccccc3s2)NC(=O)[C@H](Cc2ccccc2)NC1=O | > 289.1 min | > 289.1 min | t1/2 [7]: 1.61 h; IC50 (Serine protease hepsin): 17 nM
16 | CC(=O)N[C@H]1CCCCNC(=O)C[C@@H](C(=O)N[C@@H](CCCNC(=N)N)C(=O)c2nc3ccccc3s2)NC(=O)[C@H](CC(C)C)NC1=O | > 289 min | 178 min | fraction unbound [6]: 0.853; IC50 (Prothrombin): > 20 µM; IC50 [3]: > 20 µM; IC50 [4]: 20 nM
17 | CC(=O)N[C@H]1CC(=O)NCCCC[C@@H](C(=O)N[C@@H](CCCNC(=N)N)C(=O)c2nc3ccccc3s2)NC(=O)[C@H](CCC(N)=O)NC1=O | > 289.1 min | > 289.1 min | IC50 (Coagulation factor X): > 20 µM
